Screens (PubChem BioAssay)
Ecoli tolC – blocks growth of E. coli BW25113 tolC mutant. OD615. growth inhibition, % at 10 µM (by protocol). actives 2.2% (n = 65,000). AID 573;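 active = growth inhibition at or above a cutoff equal to the mean over every tested compound plus 3 SD, cut at about 60% in these data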;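 note: growth measured after 20 h incubation at 37 °C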
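System: E. coli ΔtolC::kan strain BW25113; Buffer or medium: LB broth supplemented with 50 µg/mL kanamycin; Compound: 10 µM final, single dose; Incubation: bacterial growth with compound for 20 h at 37 °C; Signal: A615 absorbance measurement; Evaluation: growth inhibition in percent.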
HePTP inhibitor – blocks human HePTP tyrosine phosphatase; P35236; recombinant HePTP phosphatase activity, OD absorbance; inhibition, % at 20 µM; actives 0.64% (n = 110,000); AID 521; in the data active = inhibition above about 50%;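 note: plate controls were vehicle for no effect and reference inhibitor for full effect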
Target sequence (P35236 whole entry, looked up): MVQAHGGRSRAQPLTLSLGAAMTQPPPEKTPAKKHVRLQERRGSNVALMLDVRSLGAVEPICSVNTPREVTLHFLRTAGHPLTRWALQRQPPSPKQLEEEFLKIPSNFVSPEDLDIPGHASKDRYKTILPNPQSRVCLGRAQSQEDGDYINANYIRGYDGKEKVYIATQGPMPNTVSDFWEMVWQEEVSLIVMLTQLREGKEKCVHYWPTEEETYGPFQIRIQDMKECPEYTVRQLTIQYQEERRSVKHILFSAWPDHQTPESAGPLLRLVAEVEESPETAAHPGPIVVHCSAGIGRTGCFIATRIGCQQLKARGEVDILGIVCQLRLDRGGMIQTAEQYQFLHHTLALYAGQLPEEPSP
PostGolgi yeast – growth inhibition of a yeast mutant, post-Golgi transport screen. post-Golgi transport phenotypic cell assay. inhibition, % at 10 µM. actives 0.9% (n = 98,000). AID 739;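 note: yeast cells grown in 1536-well plates; yeast grown about 18 h at 30C before absorbance read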
PostGolgi ctrl – growth of the yeast control strain, post-Golgi counter-screen; efflux-deficient yeast background strain, growth absorbance A615, 16 h; inhibition, % at 10 µM; actives 5% (n = 98,000)
E coli WT exp – E. coli BW25113 growth inhibition, expanded screen; OD600 absorbance; growth inhibition, % at 100 µM; actives 0.15% (n = 98,000); AID 710;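 active = growth inhibition above about 50% at one test dose, limit read from the data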;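 note: growth measured after 20 h incubation at 37 °C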
PLAP act – activates human placental alkaline phosphatase; P05187; purified PLAP enzyme, luminescent substrate read-out; hits give high values; activation fold at 20 µM; actives 1.2% (n = 96,000); AID 696; in the data active = activation fold above about 2
Active calls of the source: *; x = not tested or not shown. The list is not random: actives were taken first. Their share in the collection is about 5.4%. Cut-off read from the data, not from the text of the source, unless noted: active = inhibition above about 30%; inactive = the rest.

SMILES	Ecoli tolC	HePTP inhibitor	PostGolgi yeast	PostGolgi ctrl	E coli WT exp	PLAP act
N#Cc1cn(Cc2ccccc2)c2ccccc12	71.4*	16.1	9.8	18.6	5.0	0.7
Cn1c(=N)n(CC(=O)c2ccc(Br)s2)c2ccccc21	x	x	15.2	-4.3	16.0	0.7
O=C(NC1CCCC1)C(c1ccsc1)N(C(=O)Cc1cccs1)c1ccc(F)cc1 (stereo unspecified)	x	x	35.2*	3.3	-10.0	1
N#Cc1nc(-c2ccco2)oc1N1CCN(c2ccccc2)CC1	32.3	4.4	8.4	5.9	0.0	0.9
CCSc1nnc(NC(=O)c2cc(C)oc2C)s1	54.4	7.0	13.7	8.6	1.0	0.9
Cc1ccc(C2=C/C(=C\c3ccc(C)c([N+](=O)[O-])c3)C(=O)O2)cc1	x	11.1	x	x	x	x
CCN(CCCNC(=O)C1CCCN(S(=O)(=O)CC)C1)c1cccc(C)c1 (stereo unspecified)	-6.2	0.7	-1.9	8.2	5.0	1.2
CC1=C(C#N)c2nc(N)c(C#N)c(C)c2/C1=C\c1ccc(C)cc1	x	x	103.7*	100.0*	-5.0	1.1
N#Cc1cccc(-c2cn(S(=O)(=O)c3ccc(Cl)cc3)nc2N)c1	0.0	3.6	-7.1	31.3*	0.0	1
CCn1cc(C(=O)NN)c(=O)c2cc(F)c(N3CCCCCC3)cc21	x	-2.4	x	x	x	x
CCOCCCn1c(=S)[nH]c2ncccc2c1=O	1.0	7.2	6.5	32.8*	-9.0	1.1
O=C1c2cccc3c(N4CCCCC4)ccc(c23)C(=O)N1c1ccc(Cl)cn1	x	5.9	x	x	x	x
Cc1ccc(-n2c(C)cc3c2CC(C)(C)CC3=O)cc1C	x	x	16.1	31.2*	-4.0	1.1
CCCn1c(C(O)c2ccc3c(c2)OCO3)nc2ccccc21 (stereo unspecified)	-6.1	4.6	-0.2	-0.9	9.0	x
O=C(COc1ccc(Cl)cc1)Nc1ccc(N2CCN(C(=O)c3ccco3)CC2)cc1	x	x	88.2*	13.2	-6.0	0.8
Cc1nn(C)c(C(=O)NNC(=S)Nc2ccc(Cl)cc2)c1[N+](=O)[O-]	x	x	-15.1	6.5	10.0	1.7
O=C1CCCc2ccccc2N1Cc1ccc(Cl)cc1	x	x	6.9	22.5	9.0	0.7
COc1ccc(Sc2nnc(Cc3ccccc3)c3ccccc23)cc1	x	x	-7.6	16.1	-7.0	1
Brc1ccccc1-c1nnc2sc(-c3ccc4c(c3)OCCO4)nn12	13.0	3.1	2.9	60.5*	-4.0	0.8
CCN(CC)S(=O)(=O)c1cccc(NC(=O)C(=O)c2c(-c3ccccc3)cc3ccccn23)c1	x	x	-3.0	71.8*	-16.0	1.2
CC(C)(C)C(=O)[C@H]1[C@H](c2ccccc2)[C@@]2(N=C(c3ccccc3)OC2=O)C2c3ccccc3C=NN21 (stereo partly specified)	x	x	-10.2	36.7*	5.0	1.3
Cc1ccc(N2CCN(C(=O)c3ccccc3Br)CC2)c(C)c1	40.3	13.3	1.5	37.2*	-2.0	1.5
N#Cc1c(N)nc(SCc2ccccn2)c(C#N)c1-c1cccs1	8.1	5.7	10.2	54.1*	-5.0	1.3
CCCOc1ccc(S(=O)(=O)n2cc(Br)c(=O)[nH]c2=O)cc1	27.7	10.1	6.4	42.0*	7.0	1.2
O=C(Cc1cccs1)Nc1nncs1	3.9	-0.8	0.6	-0.1	4.0	0.7
SMILES	Ecoli tolC	HePTP inhibitor	PostGolgi yeast	PostGolgi ctrl	E coli WT exp	PLAP act
O=C(O)c1cnn2c(C(F)(F)F)cc(-c3ccco3)nc12	5.8	11.0	-1.6	-0.5	6.0	1.1
CCCCCn1c(-c2ccco2)nc2nc3ccccc3nc21	76.9*	2.5	-15.0	20.7	6.0	1.4
CC1CC(C)CN(C(=O)CSc2nnc(-c3ccc(Cl)s3)o2)C1 (stereo unspecified)	70.7*	-12.2	6.6	2.9	-2.0	1.1
COC(=O)c1ccc(NC(=O)c2cn(-c3ccccc3)nc2-c2ccncc2)cc1	x	x	71.8*	32.4*	-12.0	1.1
COc1ccc(C(=O)n2c(-c3ccco3)nc3ccccc32)cc1	63.7*	4.7	5.8	32.7*	-6.0	1.2
COc1ccc(NC(=S)NNC(=O)OC(C)(C)C)cc1OC	x	x	-9.1	-1.6	5.0	2.5*
COc1cc(OC)cc(C(=O)N2CCN(S(C)(=O)=O)CC2)c1	-11.5	2.2	-0.2	8.0	-15.0	1.1
COc1ccc(N=Cc2c(O)c3ccccc3n2C(C)=O)cc1	x	-3.6	x	x	x	x
C=C(C)C1CC=C(CN2CCC(C(=O)OCC)CC2)CC1 (stereo unspecified)	-7.1	1.5	78.3*	14.7	4.0	1.5
COc1cc(NS(=O)(=O)c2ccc(NC(=O)CSC3=NCCS3)cc2)nc(OC)n1	3.5	5.7	3.8	6.3	-4.0	1.3
COc1ccc(NC(=O)c2cc3n(n2)C(C(F)(F)F)CC(c2ccc(F)cc2)N3)cc1OC (stereo unspecified)	x	7.9	x	x	x	x
COc1ccc(C(=O)c2ccccc2)c2c(O)ccc(C(=O)c3ccccc3)c12	x	7.8	7.4	20.8	-2.0	1.2
CCCCNCCCOc1ccc(Cl)cc1	x	1.8	x	x	x	x
CCCC(=O)Nc1nc2ccc(NC(=O)c3ccc(Br)o3)cc2s1	1.6	2.6	-4.4	40.8*	-14.0	0.8
O=C(Nc1cccc(Cl)c1)N1CCN(Cc2ccccc2)CC1	-4.3	11.7	-3.1	12.1	24.0	1
O=S(=O)(Nc1ccc(S(=O)(=O)N2CCCCCC2)cc1)c1cccs1	x	x	-5.4	-11.1	-3.0	1.4
Cc1ccc(-c2nc3ncccc3o2)cc1NC(=O)COc1ccc(C(C)(C)C)cc1	x	7.7	x	x	x	x
COc1ccc(/C=N/n2cncn2)cc1COc1ccc(NC(C)=O)cc1	-5.8	-3.0	-0.8	4.0	-6.0	1.1
CCc1nc2ccccc2n1CC(=O)N(C(C)CC)C1CCS(=O)(=O)C1 (stereo unspecified)	-18.5	3.4	-3.4	-9.2	12.0	0.9
CSc1cc(-c2ccc(Cl)cc2)c(C(=O)NC(C)C)s1	x	x	-7.1	21.7	0.0	0.9
CCN(CC)S(=O)(=O)c1ccc(NC(=O)c2ccc(Cl)cc2)cc1	x	-18.2	x	x	x	x
O=C(Nc1ccc(C(=O)N2CCCC2)cc1)c1ccccc1F	2.2	-4.0	-2.5	12.1	-5.0	1.2
S=C(NCc1ccco1)Nc1ccc(Cl)c(Cl)c1	x	x	4.5	40.9*	47.0	0.9
Cc1ccccc1N=C(NOCc1ccc(Cl)cc1Cl)c1nonc1N	x	x	-4.7	35.5*	-15.0	0.3
Oc1cccc(-c2nc3ccc4ccccc4c3c3c2CCC3)c1	x	x	54.5*	44.2*	-10.0	1.7
COc1cc(C=O)ccc1OCCN1CCOCC1	x	102.7*	x	x	x	x
O=c1c2cnn(-c3ccccc3)c2ncn1Cc1cccnc1	-5.6	14.7	1.9	2.6	0.0	0.8
C=CCn1c(SCc2nc3ccccc3[nH]2)nnc1-c1ccccn1	7.3	-7.2	-3.1	10.8	2.0	2*
